Test system: MS2 coat protein
Assay: apparent Kd, MS2 coat protein; higher = weaker binding; RNA-MaP array; FMN 200 µM where present
Method in brief: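 The apparent Kd comes from binding curves fitted cluster by cluster, filtered, and summarised as a median. Those curves followed SNAP-549-labelled MS2 coat protein from 0.7 or 1.5 nM, doubling to 3 µM, on Illumina sequencing-chip clusters where stalled E. coli RNA polymerase had transcribed the designs, without and then with constant ligand. The buffer was 100 mM Tris-HCl pH 7.5, 80 mM KCl, 4 mM MgCl2, BSA, DTT, yeast tRNA and Tween-20, and green signal was normalised to red-channel RNA signal and control-cluster median Fmax.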

[1] = designed as: ON switch for flavin mononucleotide, no ligand
[2] = ligand present: flavin mononucleotide, designed as: ON switch for flavin mononucleotide
[3] = designed as: OFF switch for flavin mononucleotide, no ligand
[4] = ligand present: flavin mononucleotide, designed as: OFF switch for flavin mononucleotide

Row | Sequence | apparent Kd [1] | apparent Kd [2] | apparent Kd [3] | apparent Kd [4]
1 | UGUUGUAUUACAGGAUAUCUAGUAUUUUUAUUUAGAGAAGGGUAUUCACAUGAGGAUCACCCAUGUAUAUACGAGGAAGUUGUG | 34.3 nM | 38.8 nM |  | 
2 | UUGAGGUCAGGAUAUGCAUGGCGGGACUUGCGUCGUGGCGUGGAGAAGGGACAUGAGGAUCACCCAUGUGGAGU |  |  | 93.1 nM | 53.4 nM
3 | CGGGAUUCCUGAGGAUAUGGAGCUGUCUACCUGGGCGACAUGAGGAUCACCCAUGUAGAACGCCUCCAGAAGGCAGCGAGAUUG |  |  | 27.3 nM | 23.8 nM
4 | GGUCCAUUAUGAGGAUAUGGCACCUUAUUGGUGCCAGAAGGCAUAUGUCUUCACAUGAGGAUCACCCAUGUAAUAAAUUGGACC | 17.4 nM | 19.5 nM |  | 
5 | UUACAGCAAGGAUAUACAUGAGGAUCACCCAUGUAUGCGUGUUCGAGAGAGGCCUACGGUAGAAGGUGCAUGUU |  |  | 24.1 nM | 22.4 nM
6 | CUGUUUAAAGUGAGGAUAUGAACCUAGAACCAGGAUUAGAAGGCACAUGAGGAUCACCCAUGUGGUUGGUUGGG |  |  | 16.6 nM | 16.7 nM
7 | GUGCGGUAGGAGAAGGACGGAGGCUUCAUUACAUACAUGAGGAUCACCCAUGUAGGAUAUCCUACCUCACGCGGCCUCCUUCUG |  |  | 6.52 nM | 7.65 nM
8 | GACAAGUGAGGAUAUCUGAUGUCUAACUUCGGUUAGACAUCAGAGAAGGCACAUGAGGAUCACCCAUGUCUGUC |  |  | 30.7 nM | 20.8 nM
9 | AUAAUGAGAGGAUAUACAUGAGGAUCACCCAUGUUAUUAUCACGGCGUGCUCCAUUACGUAGAAGGCUCAUUUA |  |  | 117 nM | 35.2 nM
10 | UUGUUAUAUGUAGGAUAUGCAUAUUGUUGUUAUGCAGAAGGACAUGAGGAUCACCCAUGUAUAUUAUUGUUAUAUAUUGUAUAU |  |  | 25.4 nM | 34.6 nM
11 | GAAGCCUGAGAGAAGGGCCACAUGAGGAUCACCCAUGUGUGCUCUCCUGUGGCAGGAUAUCUAUGGGCUGACUGGCUAAUCCAU |  |  | 6.84 nM | 4.6 nM
12 | UCCUACAUGGGAGGAUAUGGGAUGAUAACAUGAGGAUCACCCAUGUUAAAGAUGCCGAGAGGCAACUAGAAGGCCCAUGUAGGU | 434 nM | 70.3 nM |  | 
13 | GCACAAAGGUGACACCGUGUCGCUCAGGAUAUACGUGACGGCCCUCGCACAUGAGGAUCACCCAUGUAGAAGGGAGUUAAACGG |  |  | 7.66 nM | 14.9 nM
14 | ACUAUACGAGGAUAUACUGACGGGCCUCAGGCGUCCAUCAGACAUGAGGAUCACCCAUGUAGAAGGCGUAUACU |  |  | 85.5 nM | 196 nM
15 | UCAUAUAUACAAGGAUAUCAAUGAUUUGUAGAUCCUACAUGAGGAUCACCCAUGUUUUUAUAUUUUGAGAAGGUGUAGUGUCUU | 178 nM | 352 nM |  | 
16 | UAUGAACAUGAGGAUCACCCAUGUGGAAAGGACACAGGAUAUCAUCUCGCACGUGCGAUAUGAGAAGGGUGAUGGU | 117 nM | 180 nM |  | 
17 | UGGAUGUGGGUUCCACAUGAGGAUCACCCAUGUACCGAUGAGAGAAGGCACUCUAGUACCUAGAGUGAGGAUAUCUACAUUCAA |  |  | 4.32 nM | 9.75 nM
18 | AUGCUUUAUGUAGGAUAUGCAUACUGUUAGUAUGCAGAAGGACAUGAGGAUCACCCAUGUAUAUUAUUAUUACAUAUCAUACAU |  |  | 26 nM | 311 nM
19 | UGCACAUGAGGAUCACCCAUGUAUUGUUCGGUUAAUAGAAGUGAGGAUAUGCUUAAAAUAAGGUAGCAGAAGGCACUGGGUUCA | 27.8 nM | 29.6 nM |  | 
20 | CGGGCUGCCAGAGGAUAAUGGACAUGAGGAUCACCCAUGUGUCAGGAUAUGGGUUUCACAUGGACUCAGAAGGGACCAGCCCGA | 82.5 nM | 22.4 nM |  | 
21 | GGUGGAAGCACAGGAUAUGUUGAUUUUAUGGUGUUACAUGAGGAUCACCCAUGUCCGCGAUUCUAACAGAAGGGUGCAUGGAUG | 543 nM | 59.9 nM |  | 

Row | Sequence | apparent Kd [1] | apparent Kd [2] | apparent Kd [3] | apparent Kd [4]
22 | UUGGACGUCGUAGGAUAUGUAGGAUAUUCCUACAUGAGGAUCACCCAUGUUGACAUGGAAGUAGGACAGAAGGACGAUGUCCAU | 497 nM | 23.1 nM |  | 
23 | GGUUAAUGCAAGGAUAUGCUAUUAUUUUAUUUUGCAGAAGGUGCAACAUGAGGAUCACCCAUGUUGGAGGGUUU |  |  | 19.8 nM | 26.1 nM
24 | CCGUGGCAAGGAUAUACAUAGGAGAGGAAGGCAAGAGGAGGACAUGAGGAUCACCCAUGUAGAAGGUGCAGAUC |  |  | 73.8 nM | 67.8 nM
25 | AUGAUGUCAGGAUAUCGUUGGCUCACUUGUGUGUGCCAGUUCGAGAAGGGACAUGAGGAUCACCCAUGUUUUUA |  |  | 45 nM | 252 nM
26 | AAAAAACAUGAGGAUCACCCAUGUGAGGAUAUCGAGAAGAAGAAGAAGAAGAAGAGAACGAGAAGGCACAAAAA |  |  | 47.4 nM | 51.5 nM
27 | UGUCGGAGCAGAGGAUAUAUACAUGAGGAUCACCCAUGUAAAGAUCAAAGCUGGAAACAGCAAGUAUAGAAGGCUGCUCCGACA |  |  | 120 nM | 295 nM
28 | CACCGGCCCUAUAUGUUCUAGACAUGAGGAUCACCCAUGUAUAGAAGGGUCUUCGCGAAACGCAGACAGGAUAUGUACAGGAGU |  |  | 6.08 nM | 9.13 nM
29 | AAAAUCUAUUGAGGAUAUUCAUACACUACGUACGGAGAAGGCAAACAAUCAUGAGGACAUGAGGAUCACCCAUGUUGUGACCAU | 17.6 nM | 10.6 nM |  | 
30 | CAAGGUACCCAAGGAUAUCCUCACAUGAGGAUCACCCAUGUGUCAGCAAAAGGAGAAGGUGGGUGAAGCUGUCUGCACGCCAAG | 53.3 nM | 4.53 nM |  | 
31 | CUCGGACAUGAGGAUCACCCAUGUGAGGAUAUGGCGCGAUCGUCGAAAGACGAUAGCGCCAGAAGGCACAAAUG |  |  | 65.4 nM | 195 nM
32 | AAGAAACAUGAGGAUCACCCAUGUAAGAUAAACACAGGAUAUGCGAAUAAAAUAAAUAAAGCAGAAGGGUGAAGAA |  | 16.7 nM |  | 
33 | UCAGCGGUGCAAGGAUAUAACACAAUUGUCCUUAGUCGAGACGAGUGACAUGAGGAUCACCCAUGUUAGAAGGUGUCCUGCUGG |  |  | 72 nM | 326 nM
34 | AAAUACCUUGUGAUCAGCGUAACAUGAGGAUCACCCAUGUUGCAGGAUAUCGAACCCAGUCAGUACGAGAAGGGCAAUAGUGUU |  |  | 7.16 nM | 11.6 nM
35 | UAGAUGGGAGGAUAUACGUAUAUGCAGGUUCGUGUGGUGCUACAUGAGGAUCACCCAUGUAGAAGGCCCGUCUU |  |  |  | 38.6 nM
36 | AAAUUCUGAGGAUAUCGAUGUUUGUACAUGAGGAUCACCCAUGUCCUUUUUAUUUUUUCUCGAGAAGGCAGUGUAU |  |  | 38.1 nM | 35.3 nM
37 | UUAUUAAAUGUAGGAUAUGCAUAUUAUUAUUAUGCAGAAGGACAUGAGGAUCACCCAUGUAUAUUAUUAUUAUUUAUUAUAUAU |  |  | 44.8 nM | 65.6 nM
38 | AUAAUUAUAUAUUUCACAAGAAUCAGAAGGCGUUACAUGAGGAUCACCCAUGUUUUGUAUAGUAACGAGGAUAUGAUAUGGAAA |  |  | 15.2 nM | 14 nM
39 | CCAUAAAAGAUCCAAAAUUACAACAUGAGGAUCACCCAUGUGCAGGAUAUCGUGAAAGUGAAGUACGAGAAGGGCAGACACUGC |  |  | 145 nM | 166 nM
40 | AAAAAACAUGAGGAUCACCCAUGUGAGGAUAUCGAAAAGUCAAAGAAAAAGACGAAAACGAGAAGGCGCAAAAA |  |  | 49.6 nM | 45.5 nM
41 | CAGUACUGAGGAUAUACAUGAGGAUCACCCAUGUAUCCUAGCUAGGAAACUAGCAAAUGUAGAAGGCAGUACUG |  |  | 62.5 nM | 458 nM
42 | GGUACUCAAAGAGUACCAAAACGAACAUGAGGAUCACCCAUGUAGGAUAUGCUACUCAAAGAGUAGCAGAAGGACAUGUGCAGA |  |  | 29.6 nM | 149 nM

Source: the EternaBench riboswitch data
